Bioassay records: PubChem BioAssay, several laboratories
Compounds with a hit are over-represented: about 4% of the library has one in this group of screens.
KCNK9 block: blocks the human KCNK9 two-pore domain potassium channel | B-score at 10 µM | HEK293 KCNK9, FluxOR thallium flux fluorescence; active compounds read low | 310,000 compounds, 1.2% hits | Q9NPC2;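 active = ratio B-score over 3 SD below the library mean, with starting fluorescence within 5 SD of its mean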;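 note: negative B-score means less thallium flux so channel inhibition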
KCNQ1 inh: human KCNQ1 channel inhibition; P51787; AID 2642; 310,000 compounds, 1.3% hits; B-score at 10 µM; CHO-K1 KCNQ1, FluxOR thallium flux fluorescence; active compounds read high;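 active = compounds whose thallium flux B-score, printed positive for inhibition, exceeds three library SD while starting fluorescence stays within three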;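 note: channel opened by potassium depolarization with thallium stimulus after 20 min compound exposure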
KCNQ1 pot: potentiators or activators of human KCNQ1 potassium channel; P51787; CHO-K1 KCNQ1, thallium flux FluxOR fluorescence; active compounds read high; B-score at 10 µM; 310,000 compounds, 0.35% hits; AID 2648;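 active = fluorescence ratio B-score, a plate-corrected score, at least three library SD, with initial intensity B-score within 5 SD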
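assay system = CHO-K1 cells stably expressing KCNQ1 | medium = assay buffer, equal DMSO in all wells | timing = 37 °C overnight plating, 90-min dark dye load, 20-min compound pretreatment | measured by = kinetic FluxOR thallium fluorescence, 10-s 1-Hz baseline, 110-s post-stimulus read | measure = fluorescence change relative to baseline, converted to B score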
hERG rescue: shields human hERG channel from block by proarrhythmic agents. Q12809. CHO-hERG, FluxOR thallium flux, dofetilide IC70 present. activation (rescue from dofetilide block), less the hit threshold, % at 10 µM. 310,000 compounds, 0.51% hits;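 active = activation above the mean of controls blocked by dofetilide plus 5 SD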;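 note: thallium influx through hERG after potassium depolarization seen as dye fluorescence rise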
PHOSPHO1 block: PHOSPHO1 (human) inhibition | Q8TCT1 | 290,000 compounds, 1.1% hits | inhibition, % at 13.3 µM | AID 1565 | recombinant PHOSPHO1, absorbance phosphatase assay; in the data active = inhibition above about 60%
Target sequence (Q8TCT1 whole entry, looked up): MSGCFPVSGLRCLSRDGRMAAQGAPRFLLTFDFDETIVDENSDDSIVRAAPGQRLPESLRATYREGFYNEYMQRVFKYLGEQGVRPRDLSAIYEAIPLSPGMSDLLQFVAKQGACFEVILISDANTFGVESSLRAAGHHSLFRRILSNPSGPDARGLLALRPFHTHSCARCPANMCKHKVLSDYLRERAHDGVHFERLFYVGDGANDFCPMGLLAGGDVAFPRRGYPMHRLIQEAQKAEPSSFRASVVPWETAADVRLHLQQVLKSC
KCNK3 block: human KCNK3 channel inhibition, primary screen | O14649 | CHO-KCNK3 thallium flux, FluxOR fluorescence; active compounds read low | B-score at 10 µM | 340,000 compounds, 0.84% hits;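 active = B-score under library mean minus 4 SD, starting fluorescence ratio at most library mean plus 5 SD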;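 note: more negative B-score means stronger inhibition of thallium flux through KCNK3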
Target sequence (O14649 whole entry, looked up): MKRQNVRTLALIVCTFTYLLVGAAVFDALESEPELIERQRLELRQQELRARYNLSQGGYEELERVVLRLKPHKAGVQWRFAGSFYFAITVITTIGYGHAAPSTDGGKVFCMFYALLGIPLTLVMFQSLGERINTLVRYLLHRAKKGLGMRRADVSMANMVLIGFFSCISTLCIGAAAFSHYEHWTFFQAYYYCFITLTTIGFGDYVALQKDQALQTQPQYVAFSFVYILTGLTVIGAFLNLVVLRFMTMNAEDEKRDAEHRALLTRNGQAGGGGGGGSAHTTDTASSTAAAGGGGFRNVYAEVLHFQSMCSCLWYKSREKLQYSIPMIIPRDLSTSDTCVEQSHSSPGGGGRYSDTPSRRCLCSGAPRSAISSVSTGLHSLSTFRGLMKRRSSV
KCNK9 block conf: human KCNK9 inhibitor confirmation; shares compounds with KCNK9 block; HEK293 KCNK9 cells, FluxOR thallium flux fluorescence; inhibition, % at 10 µM; 4,900 compounds, 43% hits; AID 492992;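 active = thallium signal inhibited by more than 5 SD of the compound-free buffer control wells, on both duplicate plates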;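 note: 0% = assay buffer control wells without compound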
Kir21 sel: tests whether KCNK9 modulators also affect mouse Kir2.1; AID 492993; 4,900 compounds, 4% hits; inhibition, % at 10 µM; shares compounds with KCNK9 block; Kir2.1 cells, FluxOR thallium flux fluorescence;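 active = thallium signal drop more than 5 SD beyond the mean of the no-compound control wells, seen in both duplicate plates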;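 note: signal is fluorescence rise after thallium addition divided by baseline fluorescence; plate controls were assay buffer only for no effect and full block by chlorpromazine control for full effect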
HEK293 Tl ctr: non-induced cell nonspecific activity of KCNK9 modulators; shares compounds with KCNK9 block; non-induced KCNK9-HEK293, FluxOR thallium flux; inhibition, % at 10 µM; 4,900 compounds, 40% hits; AID 492997;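 active = thallium signal drop beyond 5 SD of the untreated control mean, on both duplicate plates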;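 note: plate controls were buffer only IC0 wells for no effect and SID17386958 at its maximal inhibitory level for full effect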
KCNK3 inh conf: confirmation of human KCNK3 two-pore domain potassium channel inhibitors; shares compounds with KCNK3 block; CHO-KCNK3 thallium flux, FluxOR fluorescence; 0% buffer, 100% carvedilol maximal block; 2,400 compounds, 99% hits; ratio percent of control, % at 10 µM;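 active = ratio percent of control, averaged over triplicates, above buffer control mean plus 5 SD, cut at about 64% in these data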;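 note: ratio is the fluorescence rise from min to max over baseline after thallium stimulus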
KCNK3 uninduced: counter-screen for KCNK3 inhibitors: effect in non-induced cells; shares compounds with KCNK3 block; thallium flux ratio (lower = more inhibition) at 10 µM; AID 651747; non-induced KCNK3 parental cells, FluxOR thallium flux; active compounds read low; 2,400 compounds, 40% hits;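 active = thallium flux ratio, averaged over three wells, more than 5 SD below the buffer control mean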;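 note: host cells are CHO cells without KCNK3 induction; ratio is peak minus trough fluorescence over baseline then normalized to buffer controls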
* = called active by the depositor; i = inactive; x = no result shown.

SMILES	KCNK9 block	KCNQ1 inh	KCNQ1 pot	hERG rescue	PHOSPHO1 block	KCNK3 block	KCNK9 block conf	Kir21 sel	HEK293 Tl ctr	KCNK3 inh conf	KCNK3 uninduced
O=C(CN1C(=O)c2ccccc2C1=O)NN1C(=O)c2ccccc2C1=O	i	i	i	-5.4	-5.3	i	x	x	x	x	x
Cc1onc(-c2ccc(Cl)cc2)c1-c1ccnc(SCC(=O)Nc2cc(Cl)cc(Cl)c2)n1	-15.6*	9*	i	-5.9	-0.8	-13.3*	i	i	44.5%*	100.7*	0.152*
COc1ccccc1-n1c(SCC(=O)NC2CC2)nc2ccccc2c1=O	x	x	x	x	x	i	x	x	x	x	x
Cc1c(N=C2N=C(NC(=O)c3cccs3)c3ccccc32)c(=O)n(-c2ccccc2)n1C	-9.17*	i	i	-17.4	33.9	-9.92*	56.0%*	i	56.0%*	141.3*	0.101*
Cc1ccccc1OCC(=O)Nc1ccccc1N1CCC(C)CC1	-11.9*	i	i	-8.3	27.7	-10.2*	43.5%*	31.0%*	38.0%*	111.0*	i
O=C(Nc1cccc(-c2cn3c(n2)SCC3)c1)c1ccc(Br)o1	-10*	i	i	-16.2	-106.7	i	37.0%*	i	i	109.3*	i
CCC/C(C#Cc1ccsc1)=C1/c2ccccc2C(=O)N1c1ccccc1	x	x	x	x	x	i	x	x	x	x	x
CC1(C(=O)c2ccccc2)C2c3c(ccc4ccccc34)OC(=O)C21C(=O)N1CCOCC1 (configuration not stated)	i	i	i	-9.2	21.5	i	x	x	x	x	x
CCCCc1c(O)nc(SCC(=O)Nc2ccc3c(c2)CCC3)[nH]c1=O	i	i	i	-6.7	43.2	i	x	x	x	x	x
CCCCN(CCCC)c1nc(-c2ccncc2)nc2ccccc12	-9.12*	i	i	-32.3	6.2	-9.38*	i	i	33.5%*	68.0*	i
COc1ccc(C2c3[nH]c4ccccc4c3CCN2Cc2cccn2-c2ncccn2)cc1C (configuration not stated)	-17.6*	i	i	-20.3	35.3	-12.8*	53.5%*	i	36.5%*	130.7*	0.14*
CCOc1ccccc1NC(=O)CN(C)S(=O)(=O)c1ccc(OC)c(C)c1	-15*	i	i	-1.4	19.9	i	50.0%*	i	i	94.7*	i
COc1cc(NC(=O)CN2C(=O)COc3ccc(S(=O)(=O)N4CCCC4)cc32)cc(OC)c1	-11.4*	i	i	-6.4	1.9	-11.4*	52.0%*	i	29.5%*	105.3*	i
Cc1ccc(S[C@@H](CCN2CC[C@H](O)CCC2=O)c2ccccc2)cc1	i	i	i	-5.5	-159.5	i	x	x	x	x	x
COc1ccc(CCNS(=O)(=O)c2ccc(Br)s2)cc1	-9.22*	i	i	-8.9	14.7	-9.42*	76.5%*	i	33.5%*	116.3*	i
CCOC(=O)COc1ccc(/C=C2/SC(=Nc3ccccc3)N(Cc3cccnc3)C2=O)cc1OC	i	i	i	-12.6	10.1	i	i	i	i	x	x
COc1cccc(N2CCN(C(=O)CCSCc3ccccc3F)CC2)c1	i	i	i	-21.3	4.4	i	i	i	i	x	x
CC1=CCC[C@@H]2[C@@](C)(CC/C(C)=C/C(=O)O)[C@H](C)CC[C@@]12C	i	i	i	-0.9	-6.1	i	i	i	i	x	x
CCCOC(=O)c1ccc(NC(=O)CN(C)Cc2cccs2)cc1	-12.3*	i	i	-11.0	36.2	-10.4*	50.0%*	i	i	93.7*	i
COc1ccc(-c2ccc(OC)c([C@H]3[C@H]4C=CC[C@@H](C)[C@@H]4C(=O)N3Cc3ccccc3)c2)cc1OC	i	i	i	-14.6	4.5	i	i	i	i	x	x
O=C(NCc1ccncc1)Nc1cccc(Cl)c1	i	i	i	-3.7	31.0	i	x	x	x	x	x
Cc1nc2c(-c3ccc(F)cc3)c(C)nn2c(C)c1CCC(=O)N1CCC(Cc2ccccc2)CC1	-9.82*	i	i	-10.3	23.9	-10*	i	i	41.5%*	115.0*	i
COc1ccccc1C(=O)Oc1ccc(C(C)(C)C)cc1	i	i	i	-12.6	6.4	-9.1*	i	i	i	92.7*	0.157*
CC(C)(C)c1ccc(Cn2cnc(-c3ccc([N+](=O)[O-])cc3)c2)cc1	i	i	i	-8.2	9.6	i	i	i	i	x	x
O=C(CN(C(=O)c1ccccc1Cl)C1CCCCC1)Nc1ccc(Cl)c([N+](=O)[O-])c1	-11.4*	8*	i	-15.2	48.1	i	36.0%*	i	29.0%*	98.0*	0.159*
SMILES	KCNK9 block	KCNQ1 inh	KCNQ1 pot	hERG rescue	PHOSPHO1 block	KCNK3 block	KCNK9 block conf	Kir21 sel	HEK293 Tl ctr	KCNK3 inh conf	KCNK3 uninduced
CN(CC(=O)Nc1ccc([N+](=O)[O-])cc1Br)Cc1c(F)cccc1Cl	-14.8*	i	i	-18.2	32.7	-10.1*	i	i	43.0%*	94.7*	0.156*
CCCc1cc(Nc2ccc(C)cc2)n2ncnc2n1	i	i	i	-3.4	-5.7	i	x	x	x	x	x
Cc1noc(C)c1COc1ccccc1C(=O)NCCc1ccc(Cl)cc1	-20.4*	i	i	-15.2	x	-9.35*	63.0%*	i	35.0%*	81.3*	i
Cc1nn(-c2ccccc2)c(Cl)c1/C=N/NC(=O)c1ccccc1F	-14.4*	i	i	-25.9	23.9	-11.1*	57.0%*	i	23.5%*	101.0*	i
O=C(CNc1ccccc1F)N/N=C/C1CC=CCC1 (configuration not stated)	i	i	i	-6.0	24.9	i	x	x	x	x	x
CCOC(=O)c1cc(-c2ccc(Cl)cc2)nc2c1c(C)nn2CCC#N	-13*	i	i	-3.4	26.7	-9.3*	52.5%*	i	31.5%*	124.7*	0.131*
O=C(Nc1cccc(OC(F)(F)F)c1)c1ccc(Br)o1	-10.2*	i	i	-14.9	-6.8	-9.56*	44.0%*	i	i	116.0*	i
CCn1nc(C(=O)OC(C(=O)c2c[nH]c3ccccc23)c2ccccc2)c2ccccc2c1=O (configuration not stated)	-11.1*	8*	i	-20.1	1.0	-9.04*	32.0%*	i	i	88.7*	i
